One series relates to Mus musculus. Briefly: Induction of DL-norepinephrine-7-3H release from ARS HA(ICR)f outbred Swiss albino mouse heart assessed as remaining level at 10 mg/kg, sc after 2 hrs relative to control. To be noted: route subcutaneous. The format is functional. The method, boiled down: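 Mice (about 20 g) given 1.0 nmol (5 μCi) Norepi-3H iv by tail vein in isotonic NaCl with heparin. Compound 10 mg/kg sc 1 hr later; saline-injected controls. Hearts removed, homogenized in 10 vol 0.4 N HClO4 and centrifuged; tritium in the supernatant counted. Expressed as % of control, mean of duplicate determinations with five mice each.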

Series [1] addresses T1, Catechol O-methyltransferase (Rattus norvegicus) (UniProt P22734).
T1 sequence (whole entry): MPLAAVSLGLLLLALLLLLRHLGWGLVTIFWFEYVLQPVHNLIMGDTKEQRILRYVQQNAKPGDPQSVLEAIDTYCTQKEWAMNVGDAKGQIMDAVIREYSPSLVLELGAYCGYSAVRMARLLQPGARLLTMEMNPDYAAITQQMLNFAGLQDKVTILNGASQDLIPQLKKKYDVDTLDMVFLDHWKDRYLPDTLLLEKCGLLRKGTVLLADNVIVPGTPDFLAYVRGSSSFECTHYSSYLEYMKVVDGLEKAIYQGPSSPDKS
Briefly: Competitive inhibition of Sprague-Dawley rat liver COMT assessed as inhibition of methyl group transformation from SAM to DL-epinephrine-7-14C after 10 mins by scintillation spectrophotometric analysis. The method, boiled down: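 Partially purified rat liver COMT (calcium phosphate stage). SAM 1.0 mM as methyl donor, Epi-14C 0.05 μCi, epinephrine varied 54-404 μM, 10 min, stopped with borate pH 10.0. Radiolabeled metanephrine and paranephrine extracted with toluene-isoamyl alcohol (3:2) and counted. Reciprocal velocity vs reciprocal epinephrine plots give the inhibition pattern; Ki by Cleland's procedure.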

Substrate in series [2]: CC1(C)CNCc2cc(O)c(O)cc21
Put plainly: (§1) Activity of Sprague-Dawley rat liver COMT using [14CH3]-SAM as methyl group donor after 10 mins by scintillation spectrophotometric analysis. The method, boiled down: (§2)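 Rat liver COMT (male Sprague-Dawley, 180-200 g) purified through the calcium phosphate stage, approx 50-fold. Test catechol at 50-500 μM as substrate, SAM 1.0 mM with SAM-14CH3 0.05 μCi, 10 min incubation, stopped with borate buffer pH 10.0. O-methylated product extracted into toluene-isoamyl alcohol (3:2) and counted. Km and Vmax from double-reciprocal plots using Cleland's equations.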

Substrate in series [3]: CC1CN(C)Cc2cc(O)c(O)cc21
The description is as §1. The method, boiled down:
as §2

Substrate in series [4]: CNC[C@H](O)c1ccc(O)c(O)c1
Described as §1. The method, boiled down:
as §2

Substrate in series [5]: CN1Cc2cc(O)c(O)cc2C(C)(C)C1
The series is described as §1. A digest of the protocol:
as §2

Substrate in series [6]: Oc1cc2c(cc1O)CNCC2
The description is as §1. A digest of the protocol: as §2

Substrate in series [7]: CN1CCc2cc(O)c(O)cc2C1
Described as §1. The method, boiled down: as §2

For the molecule `Br.CN1CCc2cc(O)c(O)cc2C1`, the Activity in the series with Mus musculus worked out at 104%. The Kis in series [1] was determined as 152 µM.
For `Br.Oc1cc2c(cc1O)CNCC2` the same measures were 63% and 196 µM.
As for `Br.CC1CN(C)Cc2cc(O)c(O)cc21` (centres undefined), in the series on Mus musculus, the Activity amounted to 107%. In addition, in series [1], the Kis was determined as 101 µM.
Take `Br.CN1Cc2cc(O)c(O)cc2C(C)(C)C1`: the Activity with Mus musculus was determined as 115%. The Kis in series [1] stood at 187 µM.
Regarding `C[N+]1(C)CCc2cc(O)c(O)cc2C1.[Br-]`, in the series with Mus musculus, the Activity was 43%. The Kis in series [1] is 191 µM.
On the same counts, the results for `Br.CC1(C)CNCc2cc(O)c(O)cc21` are 103% and 259 µM.

B1: Catechol O-methyltransferase (Rattus norvegicus), P22734 (protein)
chain: T1 sequence (whole entry)
For the molecule B1, the Km (commonly the substrate concentration at which the rate is half of its maximum) in series [2] amounted to 310 µM; in series [3], 754 µM; in series [4], 398 µM; in series [5], 410 µM; in series [6], 540 µM; in series [7], 670 µM. Also, the Vmax (commonly the top rate of the reaction or transport when substrate is in excess) stood at 17.4 nmol/mg/min in series [2]; 21.2 nmol/mg/min in series [3]; 19.8 nmol/mg/min in series [4]; 12.1 nmol/mg/min in series [5]; 15.5 nmol/mg/min in series [6]; 18.5 nmol/mg/min in series [7].
